CHRM5 antagonist: blocks acetylcholine activation of human M5 receptor; inhibition, % at 3 µM; P08912; hit rate 0.59% among 360,000; CHO-hM5 cells, Fluo-8 calcium fluorescence, ACh EC80;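 active means inhibition above a per-plate cutoff, the mean of that plate's test compounds plus 3 SD, cut at about 27% in these data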;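 further: 0% = acetylcholine EC80 with DMSO and 100% = DMSO without agonist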
M1 PAM parental: M1 PAM counterscreen hit in parental CHO-K1 cells | ATP EC20, Fluo-8 calcium fluorescence; 0% at ATP EC20, 100% at ATP max | activation, % at 3 µM | hit rate 0.02% among 360,000 | AID 602247;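 active means activation above the run cutoff, the mean activation of all test compounds plus 3 SD, cut at about 40% in these data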;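 further: peak over basal fluorescence ratio in a 140 s read after ATP addition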
CHO-K1 Ca antag: counter-screen for M1 antagonists: effect in parental CHO-K1 cells; ATP-induced calcium, Fluo-8 fluorescence; AID 602250; hit rate 0.6% among 360,000; inhibition, % at 3 µM;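 active means inhibition above a per-plate cutoff, the plate's mean sample inhibition plus 3 SD, cut at about 24% in these data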;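 further: 0% = DMSO plus EC80 ATP and 100% = DMSO alone without ATP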
M5 ag: agonists of human muscarinic M5 receptor (CHRM5); P08912; CHO-K1 hM5 cells, Fluo-8 calcium fluorescence; 0% DMSO wells, 100% maximal acetylcholine response; activation, % at 3 µM; hit rate 0.19% among 360,000;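 active means activation above the run's mean over test compounds plus 3 SD, cut at about 23% in these data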;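 further: signal is peak over basal fluorescence ratio across the kinetic read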
M5 PAM: CHRM5 positive allosteric modulation; P08912; CHO-K1 hM5, Fluo-8 calcium, ACh EC20 PAM; 0% = ACh EC20, 100% = ACh EC100; activation, % at 3 µM; hit rate 0.3% among 360,000;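 active means activation above the run cutoff, the mean activation of all test compounds plus 3 SD, cut at about 18% in these data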
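System: CHO-K1 hM5 cells. Reagent: acetylcholine, EC20 level. Compound dosing: single dose, 3 µM nominal final test concentration. Timing: Post-acetylcholine fluorescence recording 140 s. Detection: Fluo-8 calcium fluorescence. Read-out: % activation, ACh-normalized. Benchmarks: ACh EC20 and EC100 wells. Repeats: singlicate, one well per test compound.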
M1 ag parental: M1 agonist counterscreen hit in parental CHO-K1 cells; Fluo-8 calcium fluorescence; scaled to maximal ATP response, vehicle zero; activation, % at 3 µM; hit rate 0.48% among 360,000; AID 602248; in the data active means activation above about 15%;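 further: untransfected CHO-K1 host cells lacking M1 receptor as counterscreen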
The depositor's hits bear a star. Hits are enriched below; roughly 1.7% of the tested compounds scored in any of these assays.

`O=C(NCC(c1ccco1)N1CCc2ccccc21)C(=O)Nc1ccccc1F` (stereo unspecified) gave CHRM5 antagonist 3, M1 PAM parental 23, CHO-K1 Ca antag -9, M5 ag -1, M5 PAM -3 and M1 ag parental 1.
Screening CC(C)(C)OC(=O)NCCc1nnc(SCC(=O)Nc2ccc(Br)cc2)o1 returned CHRM5 antagonist 10, M1 PAM parental -1, CHO-K1 Ca antag 3, M5 ag 5, M5 PAM -7 and M1 ag parental 29*.
`CC1=C(C)C(=O)C(N2CCOCC2)=CC1=O` gave CHRM5 antagonist 12, M1 PAM parental 4, CHO-K1 Ca antag -2, M5 ag 7, M5 PAM 21* and M1 ag parental 0.
CCCn1c(C(=O)OC)cc2c1ccn2-c1ccc(F)cc1 was read as CHRM5 antagonist -11, M1 PAM parental 3, CHO-K1 Ca antag 1, M5 ag 11, M5 PAM 19* and M1 ag parental 0.
`O=C(c1cccc(OC2CCN(Cc3cc(F)cc(F)c3)CC2)c1)N1CCCC1` gave CHRM5 antagonist -11, M1 PAM parental -10, CHO-K1 Ca antag 18, M5 ag -8, M5 PAM 5 and M1 ag parental 0.
O=C(NCC(Cl)c1ccc2ccccc2c1)c1c(F)cccc1F (stereo unspecified) was read as CHRM5 antagonist 11, M1 PAM parental 7, CHO-K1 Ca antag 7, M5 ag 6, M5 PAM -9 and M1 ag parental 20*.
COc1ccccc1C(O)(C(=O)NN(C(=O)c1ccccc1)c1ccccc1C)c1cccs1 (stereo unspecified) was read as CHRM5 antagonist -2, M1 PAM parental 26, CHO-K1 Ca antag -10, M5 ag -3, M5 PAM -3 and M1 ag parental 1.
Screening Cc1ccc(C)c(OCCC(=O)OCC(=O)NCCNC(=O)COC(=O)CCOc2cc(C)ccc2C)c1 returned CHRM5 antagonist 34*, M1 PAM parental -16, CHO-K1 Ca antag 27*, M5 ag 8, M5 PAM -31 and M1 ag parental 15.
For COC(=O)c1cc(S(=O)(=O)N2CCC(c3cc(OC)ccc3OC)C2)c[nH]1 (stereo unspecified) the results were CHRM5 antagonist 20, M1 PAM parental -7, CHO-K1 Ca antag 10, M5 ag 4, M5 PAM -13 and M1 ag parental 16*.
`CCn1c2ccccc2c2nc3cc(C(=O)O)ccc3nc21` gave CHRM5 antagonist 6, M1 PAM parental -15, CHO-K1 Ca antag 24*, M5 ag -2, M5 PAM -7 and M1 ag parental 1.
`CC(OC(=O)/C(C#N)=C/c1ccc(N(C)C)cc1)C(=O)NCc1ccco1` (stereo unspecified) gave CHRM5 antagonist 5, M1 PAM parental -14, CHO-K1 Ca antag 8, M5 ag 4, M5 PAM -2 and M1 ag parental 3.
For NC(=S)N/N=C/c1ccccc1OC(=O)/C=C/c1ccccc1 the results were CHRM5 antagonist 4, M1 PAM parental 7, CHO-K1 Ca antag -4, M5 ag -8, M5 PAM -6 and M1 ag parental 1.
Screening CNC(=O)c1c(NC(=O)CCS(=O)(=O)c2ccccc2)sc2c1CCN(C(=O)OC)C2 returned CHRM5 antagonist 3, M1 PAM parental -16, CHO-K1 Ca antag 12, M5 ag -3, M5 PAM 3 and M1 ag parental 0.
`CC(=O)Nc1ccc(NC(=O)C(C)OC(=O)CNC(=O)c2cccs2)cc1` (stereo unspecified) gave CHRM5 antagonist 97*, M1 PAM parental 4, CHO-K1 Ca antag 2, M5 ag -8, M5 PAM -32 and M1 ag parental 1.
O=C1c2ccccc2CCc2ccccc21 was read as CHRM5 antagonist 8, M1 PAM parental 7, CHO-K1 Ca antag -5, M5 ag -3, M5 PAM 2 and M1 ag parental -1.
Cc1onc(-c2ccccc2Cl)c1C(=O)NCc1ccc(S(N)(=O)=O)cc1 was read as CHRM5 antagonist 1, M1 PAM parental 9, CHO-K1 Ca antag 2, M5 ag 1, M5 PAM -2 and M1 ag parental 0.

Bioassay records as filed in PubChem.
